Test results: ChEMBL document CHEMBL6083225, “Copper selective 8-aminoquinoline based tetradentate chelators as anticancer agents” (RSC Med Chem, 2024)
pIC50: −log10 of the molar value. Activity calls are given as the source filed them. The calls are words filed in the database; no cut-off is given here.

What was measured:
[1] = Selectivity index, ratio of IC50 for cytotoxicity against human HaCaT cells assessed as cell viability to IC50 for cytotoxicity against human HeLa cells assessed as cell viability; type: toxicity, cell-based; details: HaCaT cells versus HeLa cells, read-out: Ratio IC50
How it was run: (§1)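 Selectivity index is IC50 in non-cancer HaCaT keratinocytes divided by IC50 in the cancer line. Both IC50 values came from MTT viability after 48 h exposure (5000 cells/well, 3.1–100 μM, absorbance at 570 nm), each a mean of at least three independent experiments.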

HeLa [2] = assay: Induction of apoptosis in human HeLa cells assessed as viable cells at 14.5 uM incubated for 48 hrs by Annexin V-FITC/PI staining based flow cytometry analysis (reference value: 91.2%); type: functional; details: read-out: Activity
Mitochondrial membrane [3] = assay: Induction of mitochondrial membrane potential depolarization in human HeLa cells assessed as decrease in red to green fluorescence intensity ratio at 3.7 to 14.5 uM incubated for 48 hrs by JC-1 staining based flow cytometric analysis; details: dose 3.7-14.5 µM
How it was run: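 HeLa cells attached overnight, then treated at 0, 3.7, 7.3 or 14.5 μM for 48 h and stained with JC-1. Red (590 nm) and green (527–529 nm) fluorescence measured by flow cytometry. Red/green ratio expressed as percent of untreated cells; one-way ANOVA, at least triplicate.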

HeLa [4] = assay: Induction of ROS production in human HeLa cells at 3.7 uM incubated for 48 hrs by H2DCFDA dye-based flow cytometry analysis; type: functional
How it was run: (§2)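 HeLa cells exposed to 0, 3.7, 7.3 or 14.5 μM for 48 h, trypsinised, washed in PBS, then loaded with H₂DCFDA (final 10 μM) at 37 °C for 30 min in the dark. DCF fluorescence (ex 498/em 522 nm) read by flow cytometry and expressed as percent of untreated cells. At least triplicate.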

HeLa [5] = assay: Induction of apoptosis in human HeLa cells assessed as late apoptotic cells at 7.3 uM incubated for 48 hrs by Annexin V-FITC/PI staining based flow cytometry analysis (reference value: 6.10 %); type: functional
HeLa [6] = assay: Cytotoxicity against human HeLa cells assessed as cell viability incubated for 48 hrs by MTT assay; type: functional, cell-based
How it was run: (§3)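 5000 cells/well preincubated 24 h at 37 °C, 5% CO₂, then exposed to 3.1–100 μM for 48 h; untreated control, 5-FU positive control. MTT at 0.5 mg/mL in FBS-free DMEM for 4 h, formazan dissolved in DMSO, absorbance read at 570 nm. IC50 taken as half-maximal inhibitory concentration; mean ± SD of at least three independent experiments.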

A549 = assay: Cytotoxicity against human A549 cells assessed as cell viability incubated for 48 hrs by MTT assay; type: functional, cell-based; details: A549, 48 h
How it was run: (§4)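 Cells seeded at 5000/well, held 24 h at 37 °C, 5% CO2, then exposed 48 h to 100, 50, 25, 12.5, 6.3 or 3.1 μM, with an untreated control. Then 0.5 mg mL⁻¹ MTT in FBS-free DMEM for 4 h at 37 °C, formazan dissolved in DMSO and read at 570 nm. IC50 is the mean ± SD of at least three independent experiments; 5-FU served as positive control.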

[7] = Cytotoxicity against human HaCaT cells assessed as cell viability incubated for 48 hrs by MTT assay; type: toxicity, cell-based; how it was run: as §4
HeLa [8] = assay: Induction of apoptosis in human HeLa cells assessed as viable cells at 7.3 uM incubated for 48 hrs by Annexin V-FITC/PI staining based flow cytometry analysis (reference value: 91.2%); type: functional; details: read-out: Activity
HeLa [9] = assay: Induction of apoptosis in human HeLa cells assessed as early apoptotic cells at 7.3 uM incubated for 48 hrs by Annexin V-FITC/PI staining based flow cytometry analysis (reference value: 2.56%); type: functional
Mitochondrial membrane [10] = assay: Induction of mitochondrial membrane potential depolarization in human HeLa cells assessed as red fluorescence intensity at 7.3 uM incubated for 48 hrs by JC-1 staining based flow cytometric analysis (reference value: 95.8); type: cell membranes
How it was run: (§5)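 HeLa cells grown in 10 cm dishes and left to attach overnight, then treated 48 h at 0, 3.7, 7.3 or 14.5 μM. Stained with JC-1 per kit instructions. Red (J-aggregate, 590 nm) and green (monomer, 527–529 nm) fluorescence read by flow cytometry. Red/green ratio expressed as % of untreated cells. At least triplicate; one-way ANOVA.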

[11] = Selectivity index, ratio of IC50 for cytotoxicity against human HaCaT cells assessed as cell viability to IC50 for cytotoxicity against human A549 cells assessed as cell viability; type: toxicity, cell-based; details: HaCaT cells versus A549 cells; how it was run: as §1
Mitochondrial membrane [12] = assay: Induction of mitochondrial membrane potential depolarization in human HeLa cells assessed as green fluorescence intensity at 3.7 uM incubated for 48 hrs by JC-1 staining based flow cytometric analysis (reference value: 3.28); type: cell membranes; how it was run: as §5
A-375 = assay: Cytotoxicity against human A-375 cells assessed as cell viability incubated for 48 hrs by MTT assay; type: functional, cell-based; details: A-375, 48 h; how it was run: as §3
Mitochondrial membrane [13] = assay: Induction of mitochondrial membrane potential depolarization in human HeLa cells assessed as green fluorescence intensity at 7.3 uM incubated for 48 hrs by JC-1 staining based flow cytometric analysis (reference value: 3.28; type: cell membranes; how it was run: as §5
HeLa [14] = assay: Induction of ROS production in human HeLa cells at 14.5 uM incubated for 48 hrs by H2DCFDA dye-based flow cytometry analysis; type: functional; how it was run: as §2
HeLa [15] = assay: Induction of ROS production in human HeLa cells incubated for 48 hrs by H2DCFDA dye-based flow cytometry analysis; type: functional, cell-based; details: dose 3.7-14.5 µM; how it was run: as §2
Mitochondrial membrane [16] = assay: Induction of mitochondrial membrane potential depolarization in human HeLa cells assessed as green fluorescence intensity at 14.5 uM incubated for 48 hrs by JC-1 staining based flow cytometric analysis (reference value: 3.28); type: cell membranes; how it was run: as §5
Mitochondrial membrane [17] = assay: Induction of mitochondrial membrane potential depolarization in human HeLa cells assessed as red fluorescence intensity at 14.5 uM incubated for 48 hrs by JC-1 staining based flow cytometric analysis (reference value: 95.8); type: cell membranes; how it was run: as §5
[18] = Selectivity index, ratio of IC50 for cytotoxicity against human HaCaT cells assessed as cell viability to IC50 for cytotoxicity against human HepG2 cells assessed as cell viability; type: toxicity, cell-based; details: HaCaT cells versus HepG2 cells; how it was run: as §1
HeLa [19] = assay: Induction of ROS production in human HeLa cells at 7.3 uM incubated for 48 hrs by H2DCFDA dye-based flow cytometry analysis; type: functional; how it was run: as §2
HeLa [20] = assay: Antiproliferative activity against human HeLa cells assessed as inhibition of colony formation at 1.5 to 12 uM incubated for 14 days by crystal violet staining based analysis; type: functional, cell-based; details: dose 1.5-12 µM, time 14.0 day
How it was run: (§6)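 1000 HeLa cells per 3.5 cm dish, treated after attachment with 0, 1.5, 3, 6 or 12 μM for 14 days, medium refreshed every 2 days. Cells were fixed in 100% methanol for 30 min and stained with 0.1% crystal violet for 30 min. Colonies were imaged and counted, normalised to control wells. At least triplicate.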

HeLa [21] = assay: Induction of apoptosis in human HeLa cells assessed as early apoptotic cells at 14.5 uM incubated for 48 hrs by Annexin V-FITC/PI staining based flow cytometry analysis (reference value: 2.56%); type: functional
HeLa [22] = assay: Induction of apoptosis in human HeLa cells assessed as late apoptotic cells at 3.7 uM incubated for 48 hrs by Annexin V-FITC/PI staining based flow cytometry analysis (reference value: 6.10 %); type: functional
HeLa [23] = assay: Induction of apoptosis in human HeLa cells assessed as necrotic cells incubated for 48 hrs by Annexin V-FITC/PI staining based flow cytometry analysis; type: functional, cell-based; details: dose 3.7-14.5 µM
COLO-829 = assay: Cytotoxicity against human COLO-829 cells assessed as cell viability incubated for 48 hrs by MTT assay; type: functional, cell-based; details: COLO-829, 48 h; how it was run: as §4
HepG2 = assay: Cytotoxicity against human HepG2 cells assessed as cell viability incubated for 48 hrs by MTT assay; type: functional, cell-based; details: HepG2, 48 h; how it was run: as §4
Mitochondrial membrane [24] = assay: Induction of mitochondrial membrane potential depolarization in human HeLa cells assessed as red fluorescence intensity at 3.7 uM incubated for 48 hrs by JC-1 staining based flow cytometric analysis (reference value: 95.8); type: cell membranes; how it was run: as §5
HeLa [25] = assay: Induction of apoptosis in human HeLa cells assessed as late apoptotic cells at 14.5 uM incubated for 48 hrs by Annexin V-FITC/PI staining based flow cytometry analysis (reference value: 6.10 %); type: functional
HeLa [26] = assay: Anti-migration activity in human HeLa cells assessed as inhibition of cell migration at 14.5 uM incubated 24 hrs by wound-healing assay; type: functional; design: scale not given: the % may be the effect or the level left
HeLa [27] = assay: Induction of apoptosis in human HeLa cells assessed as necrotic cells at 7.3 uM incubated for 48 hrs by Annexin V-FITC/PI staining based flow cytometry analysis (reference value: 0.12%); type: functional
HeLa [28] = assay: Induction of apoptosis in human HeLa cells assessed as early apoptotic cells at 3.7 uM incubated for 48 hrs by Annexin V-FITC/PI staining based flow cytometry analysis (reference value: 2.56%); type: functional
HeLa [29] = assay: Induction of apoptosis in human HeLa cells assessed as viable cells at 3.7 uM incubated for 48 hrs by Annexin V-FITC/PI staining based flow cytometry analysis (reference value: 91.2%); type: functional; details: read-out: Activity
HeLa [30] = assay: Antiproliferative activity against human HeLa cells assessed as inhibition of colony formation at 12 uM incubated for 14 days by crystal violet staining based analysis; type: functional, cell-based; details: time 14.0 day; how it was run: as §6
HeLa [31] = assay: Induction of apoptosis in human HeLa cells assessed as necrotic cells at 14.5 uM incubated for 48 hrs by Annexin V-FITC/PI staining based flow cytometry analysis (reference value: 0.12%); type: functional
HeLa [32] = assay: Induction of apoptosis in human HeLa cells assessed as necrotic cells at 3.7 uM incubated for 48 hrs by Annexin V-FITC/PI staining based flow cytometry analysis (reference value: 0.12%); type: functional
HeLa [33] = assay: Anti-migration activity in human HeLa cells assessed as increase in wound width at 14.5 uM incubated 24 hrs by wound-healing assay (reference value: 61%); type: functional

SMILES: CN(C)CCNCCc1ccc2c(Cl)cc(Cl)c(N)c2n1.Cl.Cl.Cl
- selectivity ratio [1]: 2.8
- viability at 14.5 µM (HeLa [2]): 49.3%
- Activity (Mitochondrial membrane [3]): Active
- Activity (HeLa [4]): 125%
- Activity (HeLa [5]): 8.49%
- pIC50 (HeLa [6]): 4.84
- Activity (HeLa [6]; dose <= 100.0 µM): Dose-dependent-effect
- pIC50 (A549): 4.79
- IC50 at 48 h [7]: 41.1 µM
- viability at 7.3 µM (HeLa [8]): 85.3%
- Activity (HeLa [9]): 6.06%
- Flu intensity (Mitochondrial membrane [10]): 91.2
- selectivity ratio [11]: 2.5
- Flu intensity (Mitochondrial membrane [12]): 5.51
- pIC50 (A-375): 4.42
- Flu intensity (Mitochondrial membrane [13]): 8.25
- Activity (HeLa [14]): 150%
- Activity (HeLa [15]): Dose-dependent-effect
- Flu intensity (Mitochondrial membrane [16]): 37.3
- Flu intensity (Mitochondrial membrane [17]): 61.8
- selectivity ratio [18]: 2.5
- Activity (HeLa [19]): 138%
- Activity (HeLa [20]): Active
- Activity (HeLa [21]): 21.6%
- Activity (HeLa [22]): 6.48%
- Activity (HeLa [23]): Dose-dependent-effect
- pIC50 (COLO-829): 4.40
- pIC50 (HepG2): 4.78
- Flu intensity (Mitochondrial membrane [24]): 93.9
- Activity (HeLa [25]): 28.9%
- Activity (HeLa [26]): 33%
- Activity (HeLa [27]): 0.1%
- Activity (HeLa [28]): 2.56%
- viability at 3.7 µM (HeLa [29]): 90.6%
- Activity (HeLa [30]): Active
- Activity (HeLa [31]): 0.15%
- Activity (HeLa [32]): 0.33%
- Activity (HeLa [33]): 74%

SMILES: O=c1[nH]cc(F)c(=O)[nH]1 [FLUOROURACIL]
- pIC50 (HeLa [6]): 4.84
- pIC50 (A549): 4.14
- IC50 at 48 h [7]: 30 µM
- pIC50 (COLO-829): 4.31
- pIC50 (HepG2): 4.78
